T cruzi growth-1: T. cruzi intracellular proliferation inhibitors, primary screen, cell-based, beta-gal Tulahuen parasites, NIH3T3 host, luminescence | inhibition, % at 8.34 µM | hit rate 5.9% among 77,000 | T. cruzi beta-gal in NIH3T3, GalScreen luminescence, 90 h;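 active = mean inhibition above about 93%, with at least 55% of replicates each passing it, limit read from the data, passing the limit was not always enough; inconclusive = only one of those two conditions holds; inactive = neither condition holds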
Pf Dd2 inh: P. falciparum Dd2 growth inhibitors, primary screen, SYBR Green fluorescence, single dose replicates; 72 h; active compounds read low; activity change, % at 10 µM; hit rate 2.3% among 94,000; AID 1159554, 2015; in the data active = activity change below about -80%; inconclusive = no clear call, values can overlap the other calls
GASC1 inh: inhibitors of GASC-1 (KDM4C) histone demethylase, primary screen, biochemical, single concentration HTS. GST-KDM4C 2-372, H3K9me3 peptide, LANCE TR-FRET. inhibition, % at 12.5 µM. hit rate 0.15% among 96,000. AID 720574, 2013;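 active = mean replicate inhibition above about 25%, with at least 55% of replicates also reaching it, limit read from the data, passing the limit was not always enough; inconclusive = only one of those two conditions met; inactive = neither condition met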
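Material: GST-tagged GASC-1 (JMJD2C) catalytic fragment, aa 2-372. Input: enzyme final amount 10 nM. Medium: HEPES buffer, pH 7.5, plus ascorbate. Reagent: H3K9me3 peptide substrate, Fe(II), 2-oxoglutarate. Doses: single dose. Times: reaction 30 min RT, detection step 1 h RT. Measured by: LANCE TR-FRET. Evaluation: Fall in 671/618 emission ratio as inhibition.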
IDH1 mut inh: inhibitors of IDH1 R132H reductase, primary screen, biochemical, plate reader, single point | AID 624101, 2012 | diaphorase/resazurin fluorescence, 60 min | Isocitrate dehydrogenase [NADP] cytoplasmic (Homo sapiens), O75874 | inhibition, % at 10 µM | hit rate 0.18% among 70,000; in the data active = inhibition above about 34%; inconclusive = no clear call, values can overlap the other calls; inactive = below about 11%
Target sequence (O75874 whole entry R132H): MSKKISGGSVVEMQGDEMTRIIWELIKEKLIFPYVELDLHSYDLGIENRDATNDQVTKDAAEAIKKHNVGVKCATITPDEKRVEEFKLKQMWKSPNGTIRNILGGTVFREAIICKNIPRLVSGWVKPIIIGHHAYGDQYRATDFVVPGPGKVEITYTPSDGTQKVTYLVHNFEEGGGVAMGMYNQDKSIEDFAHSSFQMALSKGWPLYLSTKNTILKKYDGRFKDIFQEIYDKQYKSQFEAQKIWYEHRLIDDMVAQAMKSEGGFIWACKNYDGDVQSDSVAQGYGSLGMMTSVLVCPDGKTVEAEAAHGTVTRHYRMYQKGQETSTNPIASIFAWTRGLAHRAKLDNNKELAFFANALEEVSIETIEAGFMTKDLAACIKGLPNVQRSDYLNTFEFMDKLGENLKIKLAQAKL
T cruzi growth-2: T. cruzi intracellular proliferation inhibitors, confirmation, cell-based, NIH3T3 host, beta-gal parasite, luminescence, cherry-pick; shares compounds with T cruzi growth-1; T. cruzi beta-gal in NIH3T3, GalScreen luminescence, 90 h; inhibition, % at 8.35 µM; hit rate 72% among 5,600;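 active = mean replicate inhibition above about 95% and at least 55% of replicates individually reaching it, limit read from the data; inconclusive = only one of the two criteria is met; inactive = neither criterion is met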
T cruzi growth-3: inhibitors of intracellular T. cruzi replication, confirmation, NIH3T3 host cells, beta-gal parasites, cherry-pick, set 2. shares compounds with T cruzi growth-1. T. cruzi beta-gal in NIH3T3, GalScreen luminescence, 90 h. inhibition, % at 2.09 µM. hit rate 21% among 5,600;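 active = mean inhibition above about 95%, with at least 55% of replicates also reaching it, limit read from the data; inconclusive = meets just one of the two conditions; inactive = meets neither condition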
3T3 cytotox: cytotoxicity in mouse NIH/3T3 fibroblasts, confirmation, cytotoxicity control for T. cruzi proliferation inhibitor project, cell-based, cherry-pick, single point; shares compounds with T cruzi growth-1; NIH/3T3 viability, CellTiter-Glo ATP luminescence, 90 h; cytotoxicity (signal decrease), % at 8.35 µM; hit rate 14% among 5,600; AID 651742, 2012;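 active = mean signal decrease across replicates above about 35% based on untreated-well scatter, with enough replicates individually passing, limit read from the data; inconclusive = no rule stated though some were filed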
NIH3T3 tox 2: NIH/3T3 fibroblast cytotoxicity, confirmation, cytotoxicity control, cell-based, cherry-pick, single point, set 2; shares compounds with T cruzi growth-1; NIH/3T3 viability, CellTiter-Glo ATP luminescence, 90 h; inhibition, % at 24.9 µM; hit rate 56% among 5,600;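 active = mean loss of cell viability signal at or above a set limit, and enough replicates individually reaching it; inconclusive = meets only the mean limit or only the replicate share; inactive = meets neither condition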
A number is an active result; n = inactive; u = inconclusive; x = not tested or not shown. Rows were chosen to be rich in hits. Some 5.8% of all compounds tested hit in one or more screens of this group.

SMILES | T cruzi growth-1 | Pf Dd2 inh | GASC1 inh | IDH1 mut inh | T cruzi growth-2 | T cruzi growth-3 | 3T3 cytotox | NIH3T3 tox 2
C[C@H](CO)N1C[C@H](C)[C@H](CN(C)Cc2ccc3c(c2)OCO3)Oc2c(NC(=O)Nc3ccc(C(F)(F)F)cc3)cccc2C1=O | 103 | n | n | n | 108 | 103 | n | 103
C[C@@H]1CN([C@H](C)CO)C(=O)c2cc(NC(=O)Nc3ccc4c(c3)OCO4)ccc2O[C@@H](C)CCCCO[C@H]1CN(C)S(=O)(=O)c1ccc(Cl)cc1 | 101.0 | n | n | n | 108.5 | n | n | n
C[C@H]1CN([C@@H](C)CO)C(=O)c2cccc(NC(=O)Nc3ccccc3)c2O[C@H]1CN(C)C(=O)Nc1ccc2c(c1)OCO2 | n | n | n | n | x | x | x | x
C[C@@H]1CN([C@@H](C)CO)S(=O)(=O)c2ccc(-c3cccc(C#N)c3)cc2O[C@@H]1CN(C)C(=O)c1ccccc1 | 109 | n | n | n | 104 | n | 54 | 72
CCC(=O)Nc1ccc2c(c1)OC[C@@H](C)N(CCc1ccccc1)C[C@H](C)[C@@H](OC)CN(C)C2=O | n | n | n | n | x | x | x | x
COc1ccc2c(C)c(CCC(=O)O)c(=O)oc2c1C | x | x | x | n | x | x | x | x
C[C@H](O)C#Cc1ccc([C@H]2[C@@H](CO)N3CCCCN(C(=O)c4cccc(F)c4)C[C@@H]23)cc1 | 103.9 | n | n | x | n | n | n | n
C[C@H]1CN([C@@H](C)CO)C(=O)c2cccc(NC(=O)Nc3ccc(C(F)(F)F)cc3)c2O[C@@H]1CN(C)S(=O)(=O)c1ccc(F)cc1 | n | n | n | x | x | x | x | x
O=C(NCCc1nc2ccccc2[nH]1)c1cccc(Cl)c1 | x | x | x | n | x | x | x | x
Cc1ccc(S(=O)(=O)N[C@@H]2CC[C@@H](CC(=O)N3CCC(Cc4ccccc4)CC3)O[C@@H]2CO)cc1 | 111 | n | n | n | 110 | n | n | 35
COc1ccc(C#Cc2ccc3c(c2)O[C@H](CN(C)S(=O)(=O)c2ccccc2F)[C@H](C)CN([C@@H](C)CO)S3(=O)=O)cc1 | x | n | n | n | x | x | x | x
CS(=O)(=O)N1C[C@@H](O)COC[C@H]2O[C@H](CC(=O)NCc3ccccc3)CC[C@@H]21 | n | n | n | x | x | x | x | x
CCCC#Cc1ccc([C@H]2[C@@H](C#N)N(C(=O)C3CCC3)[C@@H]2CO)cc1 | 99 | n | n | x | 102 | 100 | n | n
O=C(CC1CC1)Nc1ccc2c(c1)[C@H]1C[C@@H](CC(=O)N3CCCCC3)O[C@H](CO)[C@H]1O2 | 104 | n | n | n | u | n | n | n
Cc1ccc(-c2ccc3c(c2)O[C@H](CN(C)C(=O)C2CCCCC2)[C@H](C)CN([C@H](C)CO)S3(=O)=O)cc1 | 121 | n | n | x | 96 | u | n | 105
Cc1cccc(-c2ccc([C@@H]3[C@@H](CO)N4CCCCN(S(=O)(=O)c5cn(C)cn5)C[C@H]34)cc2)c1 | 102 | n | n | x | n | n | n | n
COc1cccc(C(=O)Nc2ccc3c(c2)C(=O)N(C)C[C@H](OC)[C@@H](C)CN(CCc2ccccc2)[C@@H](C)CO3)c1 | n | n | n | n | x | x | x | x
C/C=C/c1ccc([C@@H]2[C@@H](CO)N(c3ncc(CC)s3)[C@H]2C#N)cc1 | 99 | n | n | x | n | n | n | n
C[C@@H]1CN([C@@H](C)CO)C(=O)CCCn2cc(nn2)CO[C@H]1CN(C)C(=O)c1ccc(N2CCN(C)CC2)cc1 | u | n | n | n | n | n | n | n
C[C@H](CO)N1C[C@H](C)[C@@H](CN(C)Cc2ccc(Oc3ccccc3)cc2)Oc2c(NC(=O)Nc3ccc4c(c3)OCO4)cccc2C1=O | u | n | n | x | 109 | n | n | n
CCC(=O)N1[C@@H](CO)[C@@H](c2ccc(C3=CCCC3)cc2)[C@@H]1CNC(=O)CN(C)C | n | n | n | x | x | x | x | x
C[C@H]1CN([C@@H](C)CO)C(=O)c2cc(NC(=O)Nc3ccc(C(F)(F)F)cc3)ccc2O[C@H]1CN(C)S(C)(=O)=O | x | n | n | n | x | x | x | x
CC(C)C#Cc1ccc2c(c1)O[C@@H](CN(C)Cc1ccccc1)[C@@H](C)CN([C@@H](C)CO)S2(=O)=O | 106 | n | n | n | 101 | n | n | 103
Cc1ccc(S(=O)(=O)N(C)C[C@@H]2Oc3cc(C#Cc4ccncc4)ccc3S(=O)(=O)N([C@@H](C)CO)C[C@H]2C)cc1 | n | -81 | x | n | x | x | x | x
O=C(Nc1ccccc1)N1CCCCN2[C@@H](CO)[C@H](c3ccc(C4=CCCCC4)cc3)[C@@H]2C1 | u | n | n | x | n | n | 116.2 | 104.6
SMILES | T cruzi growth-1 | Pf Dd2 inh | GASC1 inh | IDH1 mut inh | T cruzi growth-2 | T cruzi growth-3 | 3T3 cytotox | NIH3T3 tox 2
C[C@@H]1CCCCO[C@H](CN(C)Cc2ccc(C(F)(F)F)cc2)[C@@H](C)CN([C@H](C)CO)C(=O)c2cc(NC(=O)CCCCCC(=O)Nc3ccccc3N)ccc2O1 | x | -93 | n | x | x | x | x | x
OC[C@@H]1[C@@H](c2ccc(-c3ccccc3F)cc2)[C@H]2CN(Cc3cccnc3)CCCCN12 | 97 | n | n | x | n | n | u | 97
COc1ccccc1-c1ccc2c(c1)O[C@@H](CN(C)S(=O)(=O)c1ccc(C)cc1)[C@@H](C)CN([C@@H](C)CO)S2(=O)=O | 127.0 | n | n | n | 105.2 | 105.5 | 52.8 | 44.0
CS(=O)(=O)N(CC(=O)Nc1cccc(Cl)c1)c1ccc(F)cc1 | x | x | x | n | x | x | x | x
COc1ccc2c3c([nH]c2c1)[C@H](CO)N(Cc1ccccc1)CC31CCN(S(=O)(=O)c2ccc(C)cc2)CC1 | x | n | n | x | x | x | x | x
C[C@H](CO)N1C[C@H](C)[C@@H](CN(C)C(=O)c2ccccc2F)Oc2cc(-c3ccc(F)cc3)ccc2S1(=O)=O | n | n | n | x | x | x | x | x
COc1ccc2c3c([nH]c2c1)[C@@H](CO)N(C(=O)C1CC1)CC31CN(C)C1 | x | n | n | x | x | x | x | x

Assay outcomes (PubChem BioAssay)
